Assay results of several laboratories.
Each line is one published result; the experiments were not run side by side.
Target: Calcium/calmodulin-dependent protein kinase type IV (CAMK4, Homo sapiens, UniProt Q16566)
One construct used (Q16566 1-473): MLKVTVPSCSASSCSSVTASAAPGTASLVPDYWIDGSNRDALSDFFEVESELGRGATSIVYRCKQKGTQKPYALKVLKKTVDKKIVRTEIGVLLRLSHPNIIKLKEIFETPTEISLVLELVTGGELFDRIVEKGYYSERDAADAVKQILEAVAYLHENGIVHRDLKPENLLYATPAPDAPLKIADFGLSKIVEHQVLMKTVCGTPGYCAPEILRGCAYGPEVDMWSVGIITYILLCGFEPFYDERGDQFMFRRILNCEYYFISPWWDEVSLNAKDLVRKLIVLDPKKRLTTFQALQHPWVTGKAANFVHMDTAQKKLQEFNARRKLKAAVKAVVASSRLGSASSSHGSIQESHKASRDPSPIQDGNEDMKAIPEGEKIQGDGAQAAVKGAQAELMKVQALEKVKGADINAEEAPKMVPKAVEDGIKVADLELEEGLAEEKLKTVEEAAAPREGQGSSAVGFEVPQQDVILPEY

CC1=C(C#N)[C@@H](c2ccc3[nH]nc(C)c3c2)C(C#N)=C(c2ccc(Cl)cc2)N1 — remaining binding (cell-free assay, competition with immobilised ligand; 1 µM): 31.8%
CN(C)c1nccc(-c2cnn3ncccc23)n1 — remaining binding (binding; 1 µM): 100%
Cc1c(NC(=O)c2cc(C(N)=O)nc3cc(F)ccc23)c(C(F)(F)F)nn1Cc1ccc(C(C)(C)C)cc1 — remaining binding (cell-free assay, competition with immobilised ligand; 1 µM): 90%
O=C(NCC1CCOCC1)c1n[nH]cc1NC(=O)c1c(F)cccc1F — remaining binding (binding, competition with immobilised ligand; 1 µM): 100%
FC(F)(F)Oc1cccc(-c2cnc3ccc(-c4ccncc4)nn23)c1 — remaining binding (cell-free assay, competition with immobilised ligand; 5 µM): 100%
O=C(NCCCN1CCOCC1)c1ccc(Nc2ncc(Cl)c(-c3ccc(Cl)s3)n2)cc1 — remaining binding (binding, competition with immobilised ligand; 1 µM): 100%
F[C@@H]1CCN(c2nccc(-c3cnn4ncccc34)n2)C1 — remaining binding (binding; 1 µM): 79%
Cc1cnc(Nc2ccc(C(=O)N3CCC(N4CCCC4)CC3)cc2)nc1-c1cc2ccccc2s1 — remaining binding (binding, competition with immobilised ligand; 1 µM): 100%
C[C@@H](c1ccc(-n2cnc3c(N)ncnc32)cc1)N1CCc2nn(C)c(Cc3ccccc3)c2C1=O — remaining binding (binding, competition with immobilised ligand; 0.1 µM): 100%
CNC(=O)Nc1ccc2c(c1)CC[C@@]21OC(=O)N(CC(=O)N(Cc2ccc(F)cc2)[C@@H](C)C(F)(F)F)C1=O — remaining binding (cell-free assay, competition with immobilised ligand; 1 µM): 75%
CNC(=O)[C@@H]1CC[C@@H](n2c(-c3ccc4cnccc4c3)nc3ccc(C(=O)NCc4cccc(C(N)=O)c4)cc32)C1 — remaining binding (binding, competition with immobilised ligand; 1 µM): 100%
O=C(c1ccc(Nc2ncc(Cl)c(-c3cc4ccccc4s3)n2)cc1)N1CCC(N2CCCC2)CC1 — remaining binding (binding, competition with immobilised ligand; 1 µM): 100%
C[C@H](NC(=O)c1cnc2n1[C@](C)(Cc1ccc(C#N)cc1)C(=O)N2c1cc(Cl)c(F)c(Cl)c1)C(=O)NC1(c2ccccn2)CC1 — remaining binding (cell-free assay, competition with immobilised ligand; 1 µM): 100%
COc1ncc2cc3ccccc3nc2c1C#N — remaining binding (cell-free assay, competition with immobilised ligand; 5 µM): 93%
Cc1cnn2ncc(-c3ccnc(N(C)C)n3)c2c1 — remaining binding (binding; 1 µM): 86%
c1cncc(-c2cccc(Nc3nccc(NC4CCCCC4)n3)c2)c1 — remaining binding (binding, competition with immobilised ligand; 10 µM): 100%
N[C@H]1CCN(c2nccc(-c3cnn4ncccc34)n2)C1 — remaining binding (binding; 1 µM): 100%
C=CC(=O)N1CCC(C(=O)NCC(=O)N2CCN(c3nc(-c4cnc(N)nc4C(F)F)nc(N4CCOCC4)n3)CC2)CC1 — remaining binding (binding, competition with immobilised ligand; 1 µM): 86%
Nc1c(C(=O)NCc2ccc(C(=O)NCCCC3CCCCC3)cc2)cnn1-c1ccccc1 — remaining binding (cell-free assay, competition with immobilised ligand; 0.1 µM): 98%
CC1CCCN1c1nccc(-c2cnn3ncccc23)n1 (stereo not shown) — remaining binding (binding; 1 µM): 100%
CS(=O)(=O)c1cc(C2(NC(=O)c3cncc4c3cnn4-c3ccc(F)cc3)CC2)ccn1 — remaining binding (cell-free assay, competition with immobilised ligand; 1 µM): 100%
C[C@@H]1CCN(c2nccc(-c3cnn4ncccc34)n2)C1 — remaining binding (binding; 1 µM): 100%
